{"data": "Published values of several laboratories", "target": "NUAK family SNF1-like kinase 2 (NUAK2, Homo sapiens, UniProt Q9H093)", "Sequence (Q9H093 1-628, as in one of the studies)": "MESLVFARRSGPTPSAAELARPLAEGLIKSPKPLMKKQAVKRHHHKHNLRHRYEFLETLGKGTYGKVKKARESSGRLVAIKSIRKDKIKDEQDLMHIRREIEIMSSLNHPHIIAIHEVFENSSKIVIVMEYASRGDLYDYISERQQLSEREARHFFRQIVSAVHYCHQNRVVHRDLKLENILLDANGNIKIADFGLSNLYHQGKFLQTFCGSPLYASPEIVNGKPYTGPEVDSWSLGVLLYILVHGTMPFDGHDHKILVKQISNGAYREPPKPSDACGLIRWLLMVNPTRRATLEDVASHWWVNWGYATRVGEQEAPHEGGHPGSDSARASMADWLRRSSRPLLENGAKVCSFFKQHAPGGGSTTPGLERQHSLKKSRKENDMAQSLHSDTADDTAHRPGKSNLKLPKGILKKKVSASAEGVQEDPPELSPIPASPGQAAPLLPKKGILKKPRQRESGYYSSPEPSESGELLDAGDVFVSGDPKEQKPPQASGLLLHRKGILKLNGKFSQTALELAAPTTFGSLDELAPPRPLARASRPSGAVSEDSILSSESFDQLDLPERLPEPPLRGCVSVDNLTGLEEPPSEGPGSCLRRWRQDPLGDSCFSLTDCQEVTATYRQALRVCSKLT"}
{"Compound": "CC(C)(C)c1nc2c(s1)c1nc(N)ncc1c1ccc(NS(=O)(=O)c3c(F)cccc3F)c(F)c12", "observed": "enzyme activity", "action": "inhibitor", "technique": "radiometric", "concentration": "1 µM", "quantity": "remaining activity", "result": "81%"}
{"Compound": "COc1cc(Cl)c(C(=O)N[C@@H](CN[C@H]2CC[C@@H](N)CC2)Cc2ccc(C#N)cc2)cc1-c1ccc(CN[C@H](C)c2ccc(C)cc2)o1", "observed": "enzyme activity", "action": "inhibitor", "concentration": "1 µM", "quantity": "remaining activity", "result": "93%"}
{"Compound": "O=C(Nc1cnn(-c2csc(C(=O)NC3COC3)c2)c1)Nc1ccccc1Cl", "observed": "enzyme activity", "action": "inhibitor", "concentration": "5 µM", "quantity": "remaining activity", "result": "99.8%"}
{"Compound": "CC/C(=N\\NC(=O)NCc1cccc(O)c1)c1ccc(O)c(C)c1O", "observed": "enzyme activity", "action": "inhibitor", "concentration": "0.1 µM", "quantity": "inhibition", "result": "12.5%"}
{"Compound": "C#Cc1cccc(Nc2ncnc3cc(OCCOC)c(OCCOC)cc23)c1", "observed": "cell-free assay", "concentration": "0.5 µM", "quantity": "remaining signal", "result": "95.3%"}
{"Compound": "O=C(Nc1cnn(-c2csc(C(=O)NC3COC3)c2)c1)Nc1c(F)cccc1Cl", "observed": "enzyme activity", "action": "inhibitor", "concentration": "5 µM", "quantity": "remaining activity", "result": "97.8%"}
{"Compound": "N#CCCc1ccc2c(c1)-c1[nH]c3ccc([N+](=O)[O-])cc3c1CC(=O)N2", "observed": "cell-free assay", "concentration": "0.5 µM", "quantity": "remaining signal", "result": "67.6%"}
{"Compound": "CN1CC(Oc2cnc(C#N)cc2-c2ccn3nc(NC(=O)C4CC4)cc3c2)C1", "observed": "enzyme activity", "action": "inhibitor", "concentration": "1 µM", "quantity": "inhibition", "result": "-8%"}
{"Compound": "CN(c1ccnc(CNc2nc(Nc3ccc4c(c3)CC(=O)N4)ncc2C(F)(F)F)n1)S(C)(=O)=O", "observed": "cell-free assay", "technique": "competition with immobilised ligand", "concentration": "1 µM", "quantity": "remaining binding", "result": "7.6%"}
{"Compound": "CC(C)(O)[C@H]1CC[C@H](Nc2ccc3ncc(-c4cccc(C(F)(F)F)c4)n3n2)CC1", "observed": "enzyme activity", "action": "inhibitor", "concentration": "1 µM", "quantity": "remaining activity", "result": "84.9%"}
{"Compound": "O=C(O)c1cc(-c2ccc(C3CCNCC3)cc2)c2ccc(-c3ccc(C(F)(F)F)cc3)cc2c1", "observed": "cell-free assay", "technique": "competition with immobilised ligand", "concentration": "1 µM", "quantity": "remaining binding", "result": "100%"}
{"Compound": "O=C1Nc2ccc(Cl)cc2C1=Cc1cc(Cl)c(O)c(Cl)c1", "observed": "cell-free assay", "concentration": "0.5 µM", "quantity": "remaining signal", "result": "78.7%"}
{"Compound": "CC(C)(C)c1nc(-c2cccc(NS(=O)(=O)c3c(F)cccc3F)c2F)c(-c2ccnc(N)n2)s1", "observed": "enzyme activity", "action": "inhibitor", "technique": "radiometric", "concentration": "1 µM", "quantity": "remaining activity", "result": "90%"}
{"Compound": "COc1ccc2c(O[C@@H]3C[C@H]4C(=O)N[C@]5(C(=O)O)CC5/C=C\\CCCCC[C@H](NC(=O)OC5CCCC5)C(=O)N4C3)cc(-c3csc(NC(=O)C(C)C)n3)nc2c1C (some centres unmarked)", "observed": "cell-free assay", "technique": "competition with immobilised ligand", "concentration": "1 µM", "quantity": "remaining binding", "result": "91%"}
{"Compound": "Cc1ccc(C(=O)Nc2ccc(CN3CCN(C)CC3)c(C(F)(F)F)c2)cc1C#Cc1cnc2cccnn12", "observed": "enzyme activity", "action": "inhibitor", "concentration": "23.5 nM", "quantity": "remaining activity", "result": "84%"}
{"Compound": "COc1cc(-c2cn(C3CCc4c(F)cccc4N(CC(F)(F)F)C3=O)nn2)ccc1-n1cnc(C)c1 (centres unmarked)", "observed": "cell-free assay", "technique": "competition with immobilised ligand", "concentration": "1 µM", "quantity": "remaining binding", "result": "100%"}
{"Compound": "Nc1ncnc2occ(-c3ccc(NC(=O)Nc4cc(C(F)(F)F)ccc4F)cc3)c12", "observed": "cell-free assay", "action": "inhibitor", "concentration": "20 µM", "quantity": "remaining signal", "result": "30%"}
